The values below come from ChEMBL document CHEMBL1177722, “Computer-aided identification of Trypanosoma brucei uridine diphosphate galactose 4'-epimerase inhibitors: toward the development of novel therapies for African sleeping sickness” (J Med Chem, 2010).

Assay [1] concerns the target T1, UDP-galactose 4-epimerase (Trypanosoma brucei, UniProt Q8T8E9).
T1 sequence (Q8T8E9 whole entry): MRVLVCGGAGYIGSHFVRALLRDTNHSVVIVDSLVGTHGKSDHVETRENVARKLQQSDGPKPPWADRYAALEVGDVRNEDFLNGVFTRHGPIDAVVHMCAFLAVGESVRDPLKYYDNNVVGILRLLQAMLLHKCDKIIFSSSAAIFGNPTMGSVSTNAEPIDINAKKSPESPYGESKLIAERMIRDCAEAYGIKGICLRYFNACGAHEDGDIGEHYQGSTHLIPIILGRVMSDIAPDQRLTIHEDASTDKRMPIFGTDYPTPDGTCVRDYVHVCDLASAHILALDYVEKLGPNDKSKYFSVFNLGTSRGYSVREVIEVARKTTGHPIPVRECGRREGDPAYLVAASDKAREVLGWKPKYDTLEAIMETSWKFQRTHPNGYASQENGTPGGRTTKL
In words: Inhibition of hexahistidine-tagged Trypanosoma brucei UDP-galactose-4'epimerase expressed in Escherichia coli. The gist of the method:
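Recombinant enzyme reacted with 100 μM UDP-Gal and 100 μM β-NAD+ (5 μg/mL enzyme, 1 mM Tris pH 7.6, 1% DMSO), with or without inhibitor (0.03-100 μM), at 37 °C for 30 min. Quenched with NaOH. UDP-Gal to UDP-Glc conversion followed by HPAEC, detection at 260 nm. IC50 from a four-parameter fit over three independent experiments.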

Assay [2] concerns Trypanosoma brucei. Briefly: Antitrypanosomal activity against Trypanosoma brucei after 3 days by alamar blue assay. In kind it is functional, organism-based. To be noted: 72 h. The method in brief: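 Cultured T. brucei seeded at 1 × 10^4 cells/ml in 384-well format, incubated with or without inhibitor (100 μM to 30 nM) for three days; viable cells then counted by Alamar Blue read-out; EC50 derived from the dose series.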
For orientation: Resazurin is reduced to fluorescent resorufin, in cell work by metabolically active cells.

Assay [3] deals with MRC5. In words: Cytotoxicity against human MRC5 cells after 3 days by alamar blue assay. In kind it is cell-based. To be noted: MRC5, 72 h. The method in brief:
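Cultured human MRC5 cells at 1 × 10^4 cells/ml in 384-well format, incubated with or without inhibitor over 100 μM to 30 nM for three days. Viable cell number then counted by Alamar blue.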

The term IC50 denotes the concentration needed to halve the response being measured. Low values mean greater potency, high ones weaker potency. As a reminder, the EC50 is the concentration giving half of the maximal effect. Consider `COC1C(OC(=O)c2ccc(C)[nH]2)C(O)C(Oc2ccc3c(O)c(NC(=O)c4ccc(O)c(CC=C(C)C)c4)c(=O)oc3c2Cl)OC1(C)C` (centres undefined), for which, in assay [1], it took 5 µM to reach half-maximal inhibition (IC50). Moreover, the EC50 in assay [2] is 4.4 µM; in assay [3] it was > 50 µM.

Molecule `O=C(O)c1ccccc1-c1ccccc1C(=O)Nc1ccc2c(c1)Cc1cc(NC(=O)c3ccccc3-c3ccccc3C(=O)O)ccc1-2` had an IC50 in assay [1] of 0.9 µM. In addition, the EC50 in assay [2] and in assay [3] was > 50 µM throughout.

In assay [1], `O=C(O)c1ccccc1-c1ccccc1C(=O)Nc1ccc2c(c1)C(O)c1ccccc1-2` (centres undefined) gave an IC50 of 6.8 µM. For the same molecule, the EC50 in assay [2] and in assay [3] was > 50 µM in each case.

In assay [1], `O=C(O)c1cc(Cl)ccc1-c1ccc(Cl)cc1C(=O)NC1=CC2=C(CC1)c1c(Cl)cc(Cl)cc1C2` gave an IC50 of 1.8 µM. The EC50 is > 50 µM in assay [2] and 35.2 µM in assay [3].

Take `O=C(O)c1ccccc1-c1ccccc1C(=O)Nc1ccc2c(c1)nc(O)c1ccccc12`: the IC50 in assay [1] was found to be 3.6 µM. Further, the EC50 in assay [2] and in assay [3] was > 50 µM in each case.

In assay [1], `CCn1c2ccccc2c2cc(NC(=O)c3ccccc3-c3ccccc3C(=O)O)ccc21` returned an IC50 of 5.6 µM. Besides, the EC50 in assay [2] and in assay [3] was > 50 µM each time.

`O=C(O)c1ccccc1-c1ccccc1C(=O)Nc1ccc2c(c1)Cc1ccccc1-2` yielded an IC50 in assay [1] of 4.6 µM. Besides, the EC50 in assay [2] and in assay [3] was > 50 µM in each case.

Turning to `O=C(O)c1ccccc1-c1ccccc1C(=O)Nc1ccc2c(c1)C(=O)c1ccccc1-2`, 2.8 µM corresponded to half-maximal inhibition in assay [1] (IC50). Further, the EC50 in assay [2] and in assay [3] was > 50 µM each time.

On to `O=C(O)c1ccccc1-c1ccccc1C(=O)Nc1ccc2c(c1)oc(=O)c1ccccc12`, for which the IC50 in assay [1] worked out at 3.2 µM. Further, in assay [3], the EC50 is > 50 µM.

In assay [1], `O=C(O)c1ccccc1-c1ccccc1C(=O)Nc1ccc2c(c1)-c1ccccc1C2` showed an IC50 of 4.2 µM. For the same molecule, the EC50 in assay [2] and in assay [3] was > 50 µM in each case.

`O=C(O)c1ccccc1-c1ccccc1C(=O)Nc1cccc2c1-c1ccccc1C2` displayed an IC50 in assay [1] of 8 µM. Further, the EC50 in assay [2] and in assay [3] was > 50 µM each time.

In assay [1], `O=C(O)c1ccccc1-c1ccccc1C(=O)Nc1ccc2c(c1)Cc1cc(F)ccc1-2` displayed an IC50 of 3.8 µM. The EC50 in assay [2] and in assay [3] was > 50 µM in each case.

Regarding `O=C(O)c1ccccc1-c1ccccc1C(=O)Nc1cc2c3ccccc3ccc2c2ccccc12`, the IC50 in assay [1] is 2.6 µM. Besides, the EC50 in assay [3] was > 50 µM.

In assay [1], `O=C(O)c1cc(Cl)ccc1-c1ccc(Cl)cc1C(=O)Nc1ccc2c(c1)Cc1ccccc1-2` showed an IC50 of 3.3 µM. The EC50 in assay [3] was > 50 µM.
